Experimental data from ChEMBL document CHEMBL1122794, “[(Arylcarbonyl)oxy]propanolamines. 1. Novel beta-blockers with ultrashort duration of action” (J Med Chem, 1984).

Legend:
[1] = Stability at pH 7.4 and 37 degree Celsius (after 18 h); format: physicochemical; details: buffer
Method in brief: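 Chemical stability was tested in pH 7.4 buffer at 37 °C. The percentage of parent compound remaining after 18 h of incubation was recorded.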

[2] = T1/2 in canine blood; format: ADME, […], Canis lupus familiaris; details: dog
Method in brief: (§1)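 1 mL of solution containing 50 µg of compound was added to 1 mL of dog or human whole blood, or to 1 mL of 33% (w/v) canine liver homogenate. They were assayed by HPLC on a phenyl column with 60% acetonitrile/40% 0.05 M sodium phosphate (pH 6.6) and UV detection. Half-life was read graphically from concentration versus time.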

[3] = t1/2 in canine liver; format: ADME, Canis lupus familiaris; details: dog
[4] = Time in which 1/2 of the initial amount disappeared in human blood.; format: ADME, organism-based; method in brief: as §1
[5] = target: T1, Adrenergic receptor beta (Homo sapiens, UniProt P08588+P07550+P13945); assay: In Vitro inhibition of the beta adrenergic receptor in guinea pig atria; format: tissue-based, Cavia porcellus; details: target entry is the homologue from another species
[6] = target: T1, Adrenergic receptor beta; assay: In vitro blocking of beta adrenergic receptor in guinea pig trachea; format: tissue-based, Cavia porcellus; details: target entry is the homologue from another species
[7] = (§2) Selectivity determined by expression 10[pA2(atria) - pA2 (trachea)] in guinea pig; format: functional, Cavia porcellus
[8] = species on record: Canis familiaris; assay: Percent inhibition of isoproterenol induced tachycardia at a dose of 20 microg (3-h infusion period); format: functional, Canis lupus familiaris
[9] = species on record: Canis familiaris; assay: Time taken for 80% recovery at a dose of 20 microg (3-h infusion period); format: functional, organism-based; details: Canis lupus familiaris
[10] = species on record: Canis familiaris; assay: Percent inhibition of isoproterenol induced tachycardia at a dose of 1.3 microg (3-h infusion period); format: functional, Canis lupus familiaris
[11] = Time in which 1/2 of the initial amount disappeared in canine liver(106); format: ADME, […], Canis lupus familiaris; details: dog; method in brief: as §1
[12] = species on record: Canis familiaris; assay: Time taken for 80% recovery at a dose of 106 microg (3-h infusion period); format: functional, organism-based; details: Canis lupus familiaris
[13] = species on record: Canis familiaris; assay: Time taken for 80% recovery at a dose of 50 microg (3-h infusion period); format: functional, organism-based; details: Canis lupus familiaris
[14] = species on record: Canis familiaris; assay: Percent inhibition of isoproterenol induced tachycardia at a dose of 7 microg (3-h infusion period); format: functional, Canis lupus familiaris
[15] = species on record: Canis familiaris; assay: Time taken for 80% recovery at a dose of 7 microg (3-h infusion period); format: functional, organism-based; details: Canis lupus familiaris
Method in brief: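 After the infusion ended, the time to 80% recovery of the blockade was recorded as duration of action. The listed dose is the average amount infused per minute over the 3-h period, in µg/(kg min).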

[16] = species on record: Canis familiaris; assay: Percent inhibition of isoproterenol induced tachycardia at a dose of 4 microg (3-h infusion period); format: functional, Canis lupus familiaris
[17] = species on record: Canis familiaris; assay: Time taken for 80% recovery at a dose of 4 microg (3-h infusion period); format: functional, organism-based; details: Canis lupus familiaris
[18] = species on record: Canis familiaris; assay: Time taken for 80% recovery at a dose of 25 microg (3-h infusion period); format: functional, organism-based; details: Canis lupus familiaris
[19] = species on record: Canis familiaris; assay: Time taken for 80% recovery at a dose of 172 microg (3-h infusion period); format: functional, organism-based; details: Canis lupus familiaris
[20] = as §2; format: functional, Cavia porcellus; remark: listed apart in the source
Method in brief: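 Selectivity index calculated as 10^[pA2(atria) − pA2(trachea)] from pA2 values measured in isolated guinea pig atria and trachea. A minus sign denotes β2 selectivity.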

[21] = species on record: Canis familiaris; assay: Time taken for 80% recovery at a dose of 121 microg (3-h infusion period) / 88 kg min (40-min infusion model); format: functional, organism-based; details: Canis lupus familiaris
[22] = species on record: Canis familiaris; assay: Time taken for 80% recovery at a dose of 18 microg (3-h infusion period); format: functional, organism-based; details: Canis lupus familiaris
[23] = species on record: Canis familiaris; assay: Time taken for 80% recovery at a dose of 226 microg (3-h infusion period); format: functional, organism-based; details: Canis lupus familiaris
[24] = species on record: Canis familiaris; assay: Time taken for 80% recovery at a dose of 28 microg (3-h infusion period); format: functional, organism-based; details: Canis lupus familiaris

Row | SMILES | remaining at 18 h [1] | half-life [2] | half-life [3] | half-life [4] | pA2 [5] | pA2 [6] | Selectivity [7] | other results
1 | Cc1ccccc1C(=O)OCC(O)CNC(C)(C)C (configuration not stated) | 100% | > 180 min | > 180 min | > 180 min | 7.3 | 7.9 | -4 | 
2 | CC(C)(C)NCC(O)COC(=O)c1ccccc1F (configuration not stated) | 98% | 30 min | 10 min | 1.6 min | 6.8 | 8 | -16 | Inhibition [8]: 60%; Recovery time [9]: 17 min
3 | CC(C)NCC(O)COc1cccc2ccccc12 (configuration not stated) [PROPRANOLOL] |  | > 180 min |  |  |  |  |  | Inhibition [10]: 68%
4 | CC(C)NCC(O)COC(=O)c1ccc(F)cc1 (configuration not stated) |  | 4 min | 3 min | 3.5 min | 6.6 | 7.3 | -5 | 
5 | CC(C)NCC(O)COC(=O)c1ccccc1F (configuration not stated) | 83% | 7 min |  | 1.7 min |  | 7.1 |  | half-life [11]: 4 min; Recovery time [12]: 25 min
6 | Cc1ccccc1C(=O)OCC(O)CNC(C)C (configuration not stated) | 100% | > 180 min | 147 min | > 180 min | 6.5 | 7.1 | -4 | Recovery time [13]: > 60 min
7 | CC(C)NCC(O)COC(=O)c1cccc(N)c1 (configuration not stated) |  | > 180 min | > 180 min |  | 6.4 | 6.8 | -2.5 | Inhibition [14]: 80%; Recovery time [15]: > 60 min
8 | CC(C)(C)NCC(O)COC(=O)c1ccc(O)cc1 (configuration not stated) |  | > 180 min | > 180 min | 56 min | 7.4 | 6.5 | 9 | Inhibition [16]: 71%; Recovery time [17]: > 60 min
9 | CC(C)(C)NCC(O)COC(=O)Cc1ccccc1 (configuration not stated) |  | 16 min |  | 6.3 min | 5.6 |  |  | 
10 | CC(C)NCC(O)COC(=O)c1ccc(O)cc1 (configuration not stated) |  |  |  |  | 6.8 | 7.2 | -2.5 | Recovery time [18]: > 45 min
11 | CC(C)(C)NCC(O)COC(=O)c1ccc([N+](=O)[O-])cc1 (configuration not stated) |  | > 180 min | > 180 min | 5.5 min | 6.1 |  |  | 
12 | CCCOc1ccccc1C(=O)OCC(O)CNC(C)C (configuration not stated) |  |  |  |  | 6.6 | 7.1 |  | Recovery time [19]: > 60 min; Selectivity [20]: -3.5
13 | CC(C)(C)NCC(O)COC(=O)c1cccc(OCc2ccccc2)c1 (configuration not stated) |  | > 180 min | > 180 min |  |  |  |  | 
14 | CC(C)(C)NCC(O)COC(=O)c1cccc(O)c1 (configuration not stated) |  | 119 min | 62 min |  | 7.4 | 7.6 | -2 | Inhibition [14]: 56%; Recovery time [15]: 25 min
15 | COc1ccc(CCNCC(O)COC(=O)c2ccccc2)cc1OC (configuration not stated) |  |  |  |  | 7 | 6.3 | 5 | Recovery time [21]: 29 min
16 | CC(C)(C)NCC(O)COC(=O)c1ccccc1Cl (configuration not stated) | 98% | 31 min | 72 min | 6 min |  |  |  | Recovery time [22]: > 35 min
17 | CC(C)(C)NCC(O)COC(=O)C(c1ccccc1)c1ccccc1 (configuration not stated) |  | > 180 min |  | 120 min | < 5.5 |  |  | 
18 | Cc1ccc(C(=O)OCC(O)CNC(C)C)cc1 (configuration not stated) |  | 67 min | 10.4 min | 6 min | 6.8 | 6.8 | 1 | 
19 | COc1ccc(CCNCC(O)COC(=O)c2ccccc2C)cc1OC (configuration not stated) | 94% |  |  |  | 7 | 6.8 | 2 | Recovery time [23]: > 60 min
20 | CC(C)(C)NCC(O)COC(=O)c1ccc2c(c1)OCO2 (configuration not stated) |  |  |  |  | 6.9 |  |  | Recovery time [24]: > 60 min
